# Experimental data: ChEMBL document CHEMBL5226322, “Harnessing the Role of HDAC6 in Idiopathic Pulmonary Fibrosis: Design, Synthesis, Structural Analysis, and Biological Evaluation of Potent Inhibitors” (J Med Chem, 2021)
# pIC50: −log10 of the molar value. The source made the active and inactive calls. No cut-off for these calls is given here.
# How the values were obtained:
# [1] = Inhibition of cell proliferation in IPF patient derived human Airway basal cell incubated for 14 days by MTT assay; type: functional, cell-based; settings: 336 h
# Outline: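 IPF patient airway basal cell 3D organoid cultures (10⁴ cells in Matrigel, 1:1 BEGM/DMEM) treated 14 days at 1–50 nM, medium changed weekly. Proliferation read by colorimetric MTT on day 14. Mean ± SEM of triplicates, n=3; repeated-measures ANOVA/Friedman test. Reported IC50 is the mean of the count-based and MTT-based IC50s.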
# Homo sapiens [2] = species: Homo sapiens; test: Inhibition of broncho-sphere formation in IPF patient derived human lung organoid assessed as inhibition of 3D organoid formation at 0.1 to 50 nM incubated for 14 days by Bright-field microscopy analysis; type: functional; settings: dose 0.1-50 nM, time 14.0 day
# Outline: (§1)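 Airway basal cells from bronchial brushings of IPF patients, 10⁴ cells in Matrigel on transwell inserts with 1:1 BEGM/DMEM. Treated 14 days (1–50 nM per methods; 0.1–50 nM per legend), medium changed every 7 days.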
# [3] = Solubility of the compound at pH 7.4 PBS buffer incubated for 24 hrs by HPLC-UV analysis; type: physicochemical; settings: pH 7.4, 24 h
# Outline: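 Compound from 10 mM DMSO stock diluted to 250 μM (2.5% DMSO), either in 50 mM acetic acid (pH 3.0) or in 50 mM aqueous PBS (pH 7.4). Shaken 24 h at 25 °C, PTFE-filtered and diluted 1:2. Quantified by RP-18 HPLC-UV at 254 nm against a 250 μM standard in MeCN/water. Run in triplicate and averaged.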
# Histone deacetylase 8 = molecular target: T1, Histone deacetylase 8 (Homo sapiens, UniProt Q9BY41); test: Inhibition of human recombinant HDAC8 using FLUOR DE LYS fluorometric substrate pre-incubated for 15 mins and followed by substrate addition and measured after 60 mins by microplate reader assay
# T1 sequence (Q9BY41 whole entry): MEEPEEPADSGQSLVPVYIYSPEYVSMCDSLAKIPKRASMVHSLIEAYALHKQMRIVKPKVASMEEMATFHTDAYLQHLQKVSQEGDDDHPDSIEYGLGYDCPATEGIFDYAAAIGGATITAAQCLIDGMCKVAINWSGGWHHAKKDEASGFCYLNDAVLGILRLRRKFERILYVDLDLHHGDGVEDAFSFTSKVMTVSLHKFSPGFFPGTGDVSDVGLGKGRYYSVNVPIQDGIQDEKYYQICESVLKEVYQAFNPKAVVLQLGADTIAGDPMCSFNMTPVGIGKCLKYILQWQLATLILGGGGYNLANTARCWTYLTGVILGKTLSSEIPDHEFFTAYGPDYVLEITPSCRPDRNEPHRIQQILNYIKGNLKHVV
# Outline: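 Recombinant human HDAC8 at 0.45 U/reaction with 0.5% DMSO; DMSO-only enzyme served as control. Enzyme preincubated 15 min with compound, then Fluor de Lys substrate added (50 μM final) for 1 h at 30 °C. Quenched with 2 μM TSA in Developer II for a further 1 h at 30 °C. Fluorescence read at ex 370/em 450 nm. IC50 from nonlinear dose-response fit.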
# [4] = Metabolic stability in human liver microsome assessed as intrinsic clearance at 5 uM in presence of NADPH incubated up to 60 mins by HPLC analysis; type: ADME; settings: microsomes, 1 h
# Outline: (§2)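 Compound at 5 μM, added in MeCN, incubated at 37 °C in 100 mM phosphate buffer pH 7.4 with 0.5 mg/mL human liver microsomal protein. Reaction started with an NADPH-generating system (2 mM NADPH, glucose-6-phosphate, G6P dehydrogenase, MgCl2). Stopped with MeCN at time points over 0–60 min. Remaining compound measured by RP-18 HPLC-UV at 254 nm, in triplicate. First-order depletion constant k; CLint = k × incubation volume / microsomal protein.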
# Histone deacetylase 1 [5] = molecular target: T2, Histone deacetylase 1 (Homo sapiens, UniProt Q13547); test: Inhibition of HDAC1 in human U87 cells assessed as increase in acetylation of histone H3 at 5 uM incubated for 30 hrs by western blot analysis; type: cell-based
# T2 sequence (Q13547 whole entry): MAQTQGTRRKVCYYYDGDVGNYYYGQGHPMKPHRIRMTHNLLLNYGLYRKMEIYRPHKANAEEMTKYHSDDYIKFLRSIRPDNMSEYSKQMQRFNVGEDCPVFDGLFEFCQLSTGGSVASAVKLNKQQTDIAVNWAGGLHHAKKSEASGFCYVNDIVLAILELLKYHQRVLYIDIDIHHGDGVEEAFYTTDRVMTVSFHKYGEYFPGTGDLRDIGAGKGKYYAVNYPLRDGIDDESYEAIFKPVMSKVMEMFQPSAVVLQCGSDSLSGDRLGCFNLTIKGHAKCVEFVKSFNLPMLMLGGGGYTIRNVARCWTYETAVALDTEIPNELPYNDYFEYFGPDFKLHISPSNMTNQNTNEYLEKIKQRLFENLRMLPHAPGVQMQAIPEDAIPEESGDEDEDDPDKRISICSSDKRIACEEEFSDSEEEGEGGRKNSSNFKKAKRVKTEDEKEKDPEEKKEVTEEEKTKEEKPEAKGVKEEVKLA
# Outline: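 Whole lysates (35 μg) and acid-extracted histones (2 μg) run on SDS-PAGE and blotted for acetylated tubulin or acetyl-histone H3; GAPDH or H4 as loading controls.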
# Histone deacetylase 1 [6] = molecular target: T2, Histone deacetylase 1; test: Inhibition of human recombinant HDAC1 using ZMAL (Z-(Ac)Lys-AMC) as fluorogenic substrate incubated for 120 mins by microplate reader assay
# [7] = Metabolic stability in human liver microsome assessed as compound remaining at 5 uM in presence of NADPH by HPLC analysis; type: ADME; settings: liver microsomes, read-out: Stability; outline: as §2
# [8] = Chemical stability of the compound at pH 3 incubated for 24 hrs by HPLC-UV analysis; type: physicochemical; settings: buffer, read-out: Stability
# Outline: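 Compound from 10 mM DMSO stock diluted to 250 μM (2.5% DMSO) in 50 mM acetic acid, pH 3.0. Held 24 h at 25 °C with orbital shaking. Analysed by RP-18 HPLC with UV at 254 nm. Percent remaining = peak area at 24 h / peak area at T0 × 100. Run in triplicate and averaged.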
# [9] = Inhibition of spheroid count in IPF patient derived human Airway basal cell incubated for 14 days by Bright-field microscopy analysis; type: functional, cell-based; outline: as §1
# Homo sapiens [10] = species: Homo sapiens; test: Antifibrotic activity in TGF-beta1-induced human Lung parenchyma assessed as inhibition of fibronectin mRNA expression at 4.1 uM incubated upto 7 days by qRT-PCR analysis; type: functional; settings: time <= 7.0 day
# Outline: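 Human lung parenchyma pieces (2 mm³) cultured in DMEM with TGF-β1 (10 ng/mL) plus compound at 0.41 or 4.1 μM or vehicle (0.1% DMSO). Tissue collected on day 7, homogenized, total RNA purified, then qRT-PCR for HDAC6, collagen I, collagen III, αSMA and fibronectin. Relative expression by the 2^-Ct method; n=3, paired t test.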
# Heart [11] = test: Cardiotoxicity in Langendorff-perfused Sprague-Dawley rat heart assessed as effect on RR time at 1 uM by ECG analysis (reference value: 257.2 +/-8.1 milliseconds); type: toxicity, tissue-based
# Heart [12] = test: Cardiotoxicity in Langendorff-perfused Sprague-Dawley rat heart assessed as effect on QT interval time at 10 uM by ECG analysis (reference value: 76.2 +/-2.9 milliseconds); type: toxicity, tissue-based
# Heart [13] = test: Cardiotoxicity in Langendorff-perfused Sprague-Dawley rat heart assessed as effect on QT interval time at 1 uM by ECG analysis (reference value: 76.2 +/-2.9 milliseconds); type: toxicity, tissue-based
# NIH3T3 = test: Cytotoxicity in mouse NIH3T3 cells assessed as reduction in cell viability at 75 uM incubated for 24 hrs by neutral red uptake method based UV/visible spectrophotometer analysis; type: toxicity; settings: nih3t3, 24 h
# Outline: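 NIH3T3 fibroblasts grown in DMEM with 10% FCS, L-glutamine/pen-strep and non-essential amino acids at 37 °C, 5% CO2. Monolayers exposed 24 h to compound diluted from a DMSO stock into medium. Neutral Red medium then added for 3 h at 37 °C. Dye extracted with acetic acid/ethanol desorb solution and absorbance read at 540 nm. Student's t-test, p<0.05.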
# [14] = Mutagenecity in Salmonella typhimurium TA100 in presence of S9 fraction at 1 to 75 uM incubated for 90 mins by Ames test; type: toxicity, subcellular; settings: salmonella enterica subsp. enterica serovar typhimurium, s9, 1.5 h, dose 1-75 µM
structure (smiles),measurement,setting,value
CN1CCC2(CC1)c1ccccc1N(Cc1ccc(C(=O)NO)cc1)C2c1ccccc1F (racemic),pIC50,[1],9.80
same,inhibition,Homo sapiens [2],Dose-Dependent Effect
same,solubility,[3],285 µM
same,pIC50,Histone deacetylase 8,5.46
same,CLH,[4],27.43 µL/min/mg
same,inhibition,Histone deacetylase 1 [5],Active
same,pIC50,Histone deacetylase 1 [6],5.31
same,remaining at 5 µM,[7],100%
same,remaining at 24 h,[8],98%
same,pIC50,[9],8.19
CC1(C)c2ccccc2N(Cc2ccc(C(=O)NO)cc2)C1c1cccnc1 (racemic),pIC50,[1],8.14
same,inhibition,Homo sapiens [2],Dose-Dependent Effect
same,Activity,Homo sapiens [10],Active
same,pIC50,Histone deacetylase 8,5.66
same,Time,Heart [11],257.7 ms
same,Time,Heart [12],78.3 ms
same,Time,Heart [13],76.4 ms
same,CLH,[4],25.46 µL/min/mg
same,Activity,NIH3T3,53%
same,inhibition,Histone deacetylase 1 [5],inactive
same,pIC50,Histone deacetylase 1 [6],5.27
same,Activity,[14],Non-Toxic
same,remaining at 5 µM,[7],100%
same,remaining at 24 h,[8],89%
same,pIC50,[9],8.14
